Sampled rows, rich in hits. Any-hit rate of the full collection: about 2.6%.
STEP block: STEP phosphatase inhibitors, primary screen, biochemical, fluorescence intensity, uHTS; Tyrosine-protein phosphatase non-receptor type 5 (Homo sapiens), P54829; recombinant STEP, OMFP fluorogenic substrate; inhibition, % at 20 µM; 360,000 tested, 0.25% active; AID 588621, 2011;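 active means inhibition at 20 µM, scaled per plate between control wells, above about 37%, limit read from the data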;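 further: 0% = DMSO with enzyme and substrate and 100% = substrate only without enzyme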
Target sequence (P54829 whole entry, looked up): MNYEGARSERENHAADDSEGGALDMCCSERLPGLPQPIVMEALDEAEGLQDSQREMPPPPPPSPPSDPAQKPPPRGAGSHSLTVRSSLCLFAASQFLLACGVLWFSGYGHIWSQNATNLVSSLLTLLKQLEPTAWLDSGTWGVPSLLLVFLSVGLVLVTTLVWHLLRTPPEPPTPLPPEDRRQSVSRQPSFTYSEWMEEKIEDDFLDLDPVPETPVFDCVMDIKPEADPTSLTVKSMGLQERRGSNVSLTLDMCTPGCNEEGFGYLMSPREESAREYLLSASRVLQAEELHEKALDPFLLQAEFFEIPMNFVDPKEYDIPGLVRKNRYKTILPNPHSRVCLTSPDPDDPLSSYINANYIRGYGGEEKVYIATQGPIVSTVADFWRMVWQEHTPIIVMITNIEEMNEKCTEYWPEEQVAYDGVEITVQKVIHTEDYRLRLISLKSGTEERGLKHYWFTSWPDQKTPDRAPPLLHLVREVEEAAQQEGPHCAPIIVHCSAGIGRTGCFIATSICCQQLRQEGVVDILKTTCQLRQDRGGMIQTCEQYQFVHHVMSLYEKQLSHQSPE
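System: STEP phosphatase, cell-free reaction; Buffer or medium: Bis-Tris pH 6.0 buffer with DTT, detergent; Incubation: 20 min at room temperature, dark; Measured by: fluorescence, 480/540 nm.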
NadD inh: inhibitors of S. aureus NadD, primary screen, biochemical, colorimetric, uHTS; Nicotinate-nucleotide adenylyltransferase NadD (Staphylococcus aureus N315); purified NadD enzyme, colorimetric absorbance read-out; inhibition, % at 20 µM; 360,000 tested, 0.78% active; in the data active means inhibition above about 26%
rCAG binder: binders of r(CAG) RNA repeats, primary screen, biochemical, fluorescence. inhibition, % at 3 µM. 370,000 tested, 1.3% active. r(CAG) RNA repeat, TO-PRO-1 dye displacement fluorescence. AID 651821, 2012;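 active means inhibition above the plate cutoff, the mean of all test compounds on that plate plus 3 SD, cut at about 35% in these data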;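 further: 0% = DMSO alone and 100% = 100 µM mitoxantrone as full dye displacement; higher means more dye released from RNA so lower well fluorescence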
LMPTP block: LMPTP phosphatase inhibitors, primary screen, biochemical, fluorescence intensity, uHTS | AID 651560, 2012 | inhibition, % at 20 µM | recombinant LMPTP-A, OMFP fluorogenic substrate | 360,000 tested, 0.22% active | Low molecular weight phosphotyrosine protein phosphatase (Homo sapiens), P24666;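 active means compounds that cut the enzyme signal by at least half of the control window in the single-dose screen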;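 further: plate controls were DMSO wells with enzyme plus substrate for no effect and substrate without enzyme for full effect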
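Buffer or medium: Bis-Tris pH 6.0, DTT, detergent; Assay system: LMPTP-A enzyme; Quantity: 0.625 nM enzyme; Detection: endpoint fluorescence intensity; Times: 50 min dark incubation at room temperature; Controls: substrate-only low control, DMSO enzyme-plus-substrate high control; Doses: single 20 µM dose; Read-out: percent inhibition versus substrate-only and uninhibited controls; Reagent: 400 µM OMFP.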
Scp-1 inhibitor: Scp-1 phosphatase inhibitors, primary screen, biochemical, colorimetric, uHTS; Recombinant Scp1, phosphopeptide, malachite green phosphate absorbance; inhibition, % at 20 µM; 340,000 tested, 0.88% active; AID 493091, 2011;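 active means inhibition above about 50% at 20 µM, limit read from the data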;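 further: plate controls were DMSO wells with enzyme for no effect and wells lacking enzyme for full effect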
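Test system: SCP-1 catalytic domain; Buffer or medium: Acidic Tris acetate buffer with magnesium and detergent; Also added: Phosphorylated 17-residue peptide substrate; Compound: single 20 µM dose, 1% DMSO; Schedule: enzyme reaction 45 min at room temperature, colour 5 min, stabilisation 30 min; Signal: Phosphate-binding colour reagent, absorbance read at 630 nm.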
STEP inh conf: STEP phosphatase inhibitor hit confirmation, biochemical, fluorescence intensity, single concentration | shares compounds with STEP block | recombinant STEP, OMFP fluorogenic substrate | inhibition, % at 20 µM | 520 tested, 32% active; call rule not given here;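 further: 0% = enzyme with substrate plus DMSO and 100% = substrate without enzyme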
Active calls of the source: *.

O=C(N/N=C/c1ccncc1)c1cccc(S(=O)(=O)Nc2ccc(Cl)cc2)c1 was read as STEP block 74*, NadD inh -1, rCAG binder 11, LMPTP block 26, Scp-1 inhibitor 11 and STEP inh conf 95*.
CN1CCN(C(=O)/C=C/c2ccc3c(c2)OCO3)CC1 was read as STEP block 57*, NadD inh 2, rCAG binder -3, LMPTP block -1, Scp-1 inhibitor -2 and STEP inh conf -2.
For CCN(CC)c1ccc(C=C2SC(=S)NC2=O)cc1 the results were STEP block -166, NadD inh 8, rCAG binder 25, LMPTP block 4 and Scp-1 inhibitor -10.
Cc1ccc(NC(=O)Cn2cncc2-c2ccc([N+](=O)[O-])cc2)cc1C was read as STEP block 48*, NadD inh 6, rCAG binder 12, LMPTP block 32, Scp-1 inhibitor 49 and STEP inh conf 14.
O=c1oc2ccccc2c(Nc2ccccc2O)c1[N+](=O)[O-] was read as STEP block 3, NadD inh 7, rCAG binder 3, LMPTP block 0 and Scp-1 inhibitor 3.
COc1ccc2c(c1)Cc1sc(NC(=O)c3ccccc3)nc1-2 was read as STEP block -2, NadD inh 5, rCAG binder 18, LMPTP block 2 and Scp-1 inhibitor 3.
For CCOC(=O)c1cnn(-c2ncnc3sc(C)c(C)c23)c1N the results were STEP block 70*, NadD inh -1, rCAG binder -2, LMPTP block 0, Scp-1 inhibitor -6 and STEP inh conf 5.
`Cc1nc2ccc(S(=O)(=O)NCC(=O)N(C)Cc3ccc(F)cc3)cc2s1` gave rCAG binder -1.
Cn1cc(CC(=O)Nc2cccc(C#N)c2)c2ccccc21 was read as STEP block 46*, NadD inh -5, rCAG binder 6, LMPTP block 1, Scp-1 inhibitor -16 and STEP inh conf 30*.
For CCCC[C@@H]1C=C(C(=O)O)[C@H](c2ccc(C)cc2)N1S(=O)(=O)c1ccc(C)cc1 the results were STEP block 5, NadD inh -4, rCAG binder 32, LMPTP block -1 and Scp-1 inhibitor 0.
CCOc1ccc(-n2c(SCC(=O)Nc3ccc4c(c3)c3ccccc3n4CC)nnc2-c2cccnc2)cc1 was read as rCAG binder 15.
S=C1NC2=C(CCCC2=C2SCCS2)C(c2ccccc2)N1 (stereo not drawn) was read as STEP block 70*, NadD inh 14, rCAG binder 12, LMPTP block 0, Scp-1 inhibitor 1 and STEP inh conf 60*.
Screening O=C(NCCOc1ccccc1)C1Nc2ccc(OC(F)(F)F)cc2C2C=CCC12 (stereo not drawn) returned STEP block 2, NadD inh -11, rCAG binder 24, LMPTP block 2 and Scp-1 inhibitor -2.
COc1ccccc1NS(=O)(=O)c1ccc(NN=C2CCCCC2)c([N+](=O)[O-])c1 was read as STEP block 92*, NadD inh -1, rCAG binder 11, LMPTP block 2, Scp-1 inhibitor -6 and STEP inh conf 5.
Screening CC(C)OCCCNC(=S)Nc1ccc(S(N)(=O)=O)cc1 returned STEP block 83*, NadD inh -2, rCAG binder 0, LMPTP block -2, Scp-1 inhibitor -1 and STEP inh conf 36*.
For COc1ccc(CCN(Cc2cccs2)S(=O)(=O)c2ccc(F)cc2)cc1OC the results were rCAG binder 3.
`COc1ccc(OC)c(S(=O)(=O)N2CCCCC2C(=O)N2CCN(Cc3ccc(F)cc3)CC2)c1` (stereo not drawn) gave rCAG binder 7.
Screening Nc1cc(=O)[nH]c(SCC(=O)Nc2ccc3c(c2)CCC3)n1 returned STEP block -1, NadD inh 4, rCAG binder 11, LMPTP block 1 and Scp-1 inhibitor -5.
Screening Cn1c(=O)[nH]c(=O)c2c1nc(SCCN1CCCCC1)n2CCCc1ccccc1 returned STEP block 80*, NadD inh -12, rCAG binder -6, LMPTP block 1, Scp-1 inhibitor -7 and STEP inh conf 46*.
For O=C(/C=C/c1ccccc1Cl)N1CCN(c2ncccn2)CC1 the results were STEP block 68*, NadD inh -3, rCAG binder -5, LMPTP block -1, Scp-1 inhibitor -1 and STEP inh conf -4.
For Cc1ccccc1NC(=S)NCc1ccc2c(c1)cc(C)n2C the results were STEP block -2, NadD inh 2, rCAG binder 13, LMPTP block 2 and Scp-1 inhibitor -6.
Screening Cc1ccc(Cn2c(SCCN3CCCCC3)nc3c2c(=O)[nH]c(=O)n3C)cc1 returned STEP block 61*, NadD inh 0, rCAG binder 0, LMPTP block -2, Scp-1 inhibitor -4 and STEP inh conf 26.
Cc1cc(C)c(NC(=S)N2CCC(N(C)CC3CCCO3)CC2)c(C)c1 (stereo not drawn) was read as STEP block 86*, NadD inh -5, rCAG binder -3, LMPTP block -5, Scp-1 inhibitor -6 and STEP inh conf 30.
O=C(Nn1cnnc1)c1ccc(Br)s1 was read as STEP block 118*, NadD inh 0, rCAG binder 5, LMPTP block -1, Scp-1 inhibitor 1 and STEP inh conf 0.
Cc1ccc(Cn2c(SCC(=O)Nc3cc(C)on3)nc3ccccc3c2=O)cc1 was read as STEP block 41*, NadD inh -1, rCAG binder -1, LMPTP block 0, Scp-1 inhibitor -11 and STEP inh conf -5.
Screening CC(C)Oc1ccc(OCCCN2CCCCCC2)cc1 returned STEP block 53*, NadD inh -2, rCAG binder 0, LMPTP block -1, Scp-1 inhibitor -6 and STEP inh conf -16.
COC(=O)c1cc(C(=O)c2cc(F)ccc2O)cn2c(=O)c3c(C)c(C)sc3nc12 was read as STEP block 0, NadD inh 15, rCAG binder 7, LMPTP block 2 and Scp-1 inhibitor -5.
Screening Cc1ccc(-c2cc(C(=O)NN=C/C=C/c3ccco3)[nH]n2)cc1C returned rCAG binder 28.
Screening O=S1(=O)c2ccc(N3CC[C@@H](O)C3)cc2OCCCN1C1CC1 returned rCAG binder 7.
